Bioassay records deposited in PubChem by several laboratories.
M18AAP inhibitor – blocks P. falciparum M18 aspartyl aminopeptidase; actives 1.2% (n = 290,000); inhibition, % at 7.35 µM; recombinant PfM18AAP, H-Glu-NHMec fluorogenic cleavage;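 active means inhibition above the campaign mean inhibition over all tested compounds plus 3 SD, cut at about 28% in these data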
SUMO HTRF inh – blocks human SUMOylation mediated by UBC9 | actives 0.36% (n = 290,000) | HTRF SUMOylation assay, SAE1/SAE2 + UBC9, in vitro | AID 2006 | inhibition, % at 35 µM; in the data active means inhibition above about 50%, passing the limit was not always enough
APOBEC3A inh – blocks human APOBEC3A ssDNA deamination; P31941; recombinant A3A, FAM/TAMRA ssDNA deamination fluorescence; inhibition, % at 20 µM; actives 0.41% (n = 330,000);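 active means at least 40% inhibition at 20 µM here, with at most 30% in a related deaminase screen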
HKDC1 inhibitor – blocks human hexokinase HKDC1 activity; Q2TB90; recombinant HKDC1, G6PDH/diaphorase resazurin coupled fluorescence; inhibition, % at 20 µM; actives 0.16% (n = 340,000);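 active means inhibition above about 35% when tested at 20 µM, limit read from the data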
Target sequence (Q2TB90 whole entry, looked up): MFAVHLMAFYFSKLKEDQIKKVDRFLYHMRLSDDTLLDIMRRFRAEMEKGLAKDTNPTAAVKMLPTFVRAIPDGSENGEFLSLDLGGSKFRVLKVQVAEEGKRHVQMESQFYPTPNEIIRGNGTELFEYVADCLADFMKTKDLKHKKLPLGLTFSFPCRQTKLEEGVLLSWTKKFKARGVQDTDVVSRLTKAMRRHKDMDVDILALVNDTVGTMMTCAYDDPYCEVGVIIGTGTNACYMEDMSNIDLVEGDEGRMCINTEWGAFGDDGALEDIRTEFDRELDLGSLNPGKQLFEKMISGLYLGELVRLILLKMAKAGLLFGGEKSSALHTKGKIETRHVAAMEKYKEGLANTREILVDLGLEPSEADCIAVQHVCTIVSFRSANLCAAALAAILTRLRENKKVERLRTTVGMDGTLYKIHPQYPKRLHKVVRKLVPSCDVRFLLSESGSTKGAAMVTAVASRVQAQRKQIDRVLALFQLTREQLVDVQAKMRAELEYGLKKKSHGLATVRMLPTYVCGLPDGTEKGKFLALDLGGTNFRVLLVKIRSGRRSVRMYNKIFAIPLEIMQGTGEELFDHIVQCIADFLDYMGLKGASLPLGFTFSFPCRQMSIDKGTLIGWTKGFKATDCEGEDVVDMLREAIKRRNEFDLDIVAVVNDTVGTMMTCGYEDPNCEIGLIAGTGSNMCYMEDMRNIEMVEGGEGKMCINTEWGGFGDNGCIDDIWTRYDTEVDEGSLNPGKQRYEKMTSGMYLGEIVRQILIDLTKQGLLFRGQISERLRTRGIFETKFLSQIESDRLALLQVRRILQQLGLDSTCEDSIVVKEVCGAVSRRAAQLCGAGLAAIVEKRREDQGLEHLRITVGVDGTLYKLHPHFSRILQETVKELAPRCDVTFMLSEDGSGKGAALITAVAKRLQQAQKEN
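Material: recombinant HKDC1 hexokinase; Amount: HKDC1 at 5 µg/mL; Medium: Tris pH 8.0 buffer with MgCl2, Tween-20, BSA, BME; Schedule: 90 min reaction incubation at room temperature, dark; Technique: coupled resazurin fluorescence, excitation 525 nm, emission 613 nm.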
PfGluPho inh – PfG6PD (Plasmodium falciparum) enzyme inhibition. PfGluPho enzyme, NADPH resazurin-diaphorase fluorescence. inhibition, % at 20 µM. actives 0.78% (n = 350,000). AID 504690;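 active means inhibition reaching at least a set limit at 20 µM in the primary screen, cut at about 59% in these data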
APOBEC3G inh – inhibitors of human APOBEC3G DNA deaminase; AID 493012; recombinant A3G, ssDNA deamination FAM/TAMRA fluorescence; inhibition, % at 20 µM; actives 0.28% (n = 330,000); Q9HC16;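 active means inhibition of at least 40% at 20 µM, with no more than 30% in the related APOBEC3A deaminase screen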
PfGluPho conf – confirmation of Plasmodium falciparum G6PD inhibitors; recombinant PfGluPho, NADPH-diaphorase-resazurin fluorescence; actives 34% (n = 2,400); shares compounds with PfGluPho inh; inhibition, % at 20 µM;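 active means inhibition of at least 50% at 20 µM in any single replicate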
Diaph ctr 10uM – counter-screen for P. falciparum G6PD inhibitors: diaphorase inhibitors, oxidizers | shares compounds with PfGluPho inh | diaphorase-coupled resazurin reduction, fluorescence, NADPH 10 uM | inhibition, % at 20 µM | actives 39% (n = 820);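 active means average inhibition reaching 50% or more with the compound at 20 µM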;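 further: resorufin red fluorescence formed as diaphorase reduces resazurin using NADPH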
Diaphorase 30uM – diaphorase inhibition or oxidation at 30 uM NADPH | shares compounds with PfGluPho inh | Diaphorase/resazurin coupled assay, resorufin fluorescence | inhibition, % at 20 µM | actives 29% (n = 820) | AID 504863;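 active means inhibition averaging 50% or more, tested at 20 µM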
Large screens that a line does not name were inactive (follow-up assays come after a bar, where shown). Most compounds without a hit are left out; they make up all but 2.4% or so of the library.

CC(C)(O)C#Cc1ccc(CNC[C@H]2O[C@@H](n3cnc(C(N)=O)n3)[C@H](O)[C@@H]2O)s1	none (no result: M18AAP inhibitor, SUMO HTRF inh, APOBEC3A inh, APOBEC3G inh)
COc1cnn(-c2ccccc2)c(=O)c1SCc1ccc(Cl)c(Cl)c1	none
O=C(NC1CCSc2ccccc21)c1ccc([N+](=O)[O-])cc1 (stereo unspecified)	none
Oc1c(Cl)cc(CN2CCOCC2)c2cccnc12	none (no result: M18AAP inhibitor, SUMO HTRF inh)
Cc1ncc(C[n+]2csc(C)c2C)c(N)n1	none
CC(SCC(=O)Nc1ccccc1)c1nc2ccccc2c(=O)[nH]1 (stereo unspecified)	PfGluPho inh 60 | PfGluPho conf 51 | Diaph ctr 10uM inactive | Diaphorase 30uM inactive
Cc1cc(O)c(C(C)C)cc1N=Cc1ccccc1O	PfGluPho inh 103 | PfGluPho conf inactive
Cc1cccc(NC(=O)c2ccc(N3CCCCC3)c([N+](=O)[O-])c2)n1	PfGluPho inh 98 | PfGluPho conf inactive
COc1ccccc1C1=NOC(Cn2c(=O)c3c(ncn3C)n(C)c2=O)C1 (stereo unspecified)	none
CSc1ccc(CCNC(=O)CSc2ccsc2[N+](=O)[O-])cc1	none
CCOCCCNC(=O)/C(C#N)=C/c1ccc([N+](=O)[O-])o1	PfGluPho inh 84 | PfGluPho conf 74 | Diaph ctr 10uM 63 | Diaphorase 30uM 71
Fc1ccc(C2C3=C(Nc4ncnn42)c2ccccc2OC3c2ccncc2)cc1 (stereo unspecified)	PfGluPho inh 61 | PfGluPho conf inactive
CCC(c1ccc(O)c(O)c1)C(CC)c1ccc(O)c(O)c1 (stereo unspecified)	PfGluPho inh 78 (no result: M18AAP inhibitor, SUMO HTRF inh, APOBEC3A inh, APOBEC3G inh) | PfGluPho conf 57 | Diaph ctr 10uM inactive | Diaphorase 30uM inactive
COc1ccc(NS(=O)(=O)c2ccc(C)c(NC(=O)NC3CCCCC3)c2)cc1	none
CN1C(=O)C(/C(N)=N/NC(=O)c2ccccc2)C2CC1(C)Oc1ccccc12 (stereo unspecified)	none
COc1ccc(/C=C2\SC(=O)N(CC(=O)Nc3ccc(O)cc3)C2=O)cc1OC	none
O=[N+]([O-])c1ccc(C=Nc2cccc3ccccc23)s1	PfGluPho inh 71 | PfGluPho conf inactive
COc1ccccc1/C=N/NC(=O)CSc1ccc2ccccc2n1	PfGluPho inh 119 | PfGluPho conf 85 | Diaph ctr 10uM 97 | Diaphorase 30uM 86
COc1ccccc1N1CCN(C(=O)CSc2ccccc2)CC1	none
CCOC(=O)c1nc(NCc2ccccc2)sc1C	PfGluPho inh 68 | PfGluPho conf inactive
CC(C)C1=CC(=NS(=O)(=O)c2cccc([N+](=O)[O-])c2)C=C(C(C)C)C1=O	PfGluPho inh 78 | PfGluPho conf inactive
O=C1Nc2ccc(Br)cc2/C1=C/C(=O)c1ccc2c(c1)OCO2	none
CCOC(=O)c1cnc(-c2cccc(OC)c2)[nH]c1=O	PfGluPho inh 96.4 | PfGluPho conf 78.3 | Diaph ctr 10uM 74.8 | Diaphorase 30uM 56.0
COc1ccc(Nc2cc(C)c3ccc(O)cc3n2)cc1	PfGluPho inh 72 | PfGluPho conf inactive
CCC(C)NC(=O)CCc1c(C)nc2nc(-c3cc(OC)cc(OC)c3)nn2c1C (stereo unspecified)	none
Cc1ccc(/C=C/C(=O)Nc2ccc([N+](=O)[O-])cc2)o1	PfGluPho inh 88.0 | PfGluPho conf inactive
COc1cc(C(=O)Nc2scc(-c3ccccc3)c2C(=O)O)cc(OC)c1OC	PfGluPho inh 69 | PfGluPho conf inactive
CC1(OC(=O)CCc2ccccc2)C(=O)C=C2C=C(c3ccc(C#N)cc3)N(C3CCCC3)C=C2C1=O (stereo unspecified)	PfGluPho inh 60.8 (no result: M18AAP inhibitor) | PfGluPho conf inactive
O=C(CNC(=O)C(c1ccccc1)c1ccccc1)N/N=C/c1ccc(O)c([N+](=O)[O-])c1	none
